In one assay the test system is HepG2. The experiment in a line: Cytotoxicity against human HepG2 cells by MTT assay. In kind it is functional, cell-based. A digest of the protocol: (§1)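 HepG2 (hepatoma line HA22T) and KB (epidermoid carcinoma, CCRC 60017) cells seeded at (1-1.5) × 10^4/mL and incubated overnight at 37 °C in 5% CO₂. On day 3, MTT (5 mg/mL solution) was added for 4 h, then formazan was dissolved in DMSO and read spectrophotometrically.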

The subject of a further assay is KB. The experiment in a line: Cytotoxicity against human KB cells by MTT assay. The assay is classed as functional, cell-based. A digest of the protocol: as §1
(In general: Tetrazolium dyes change colour on reduction, which living cells bring about.)

One may read the IC50 as the concentration at which inhibition is half-maximal. A high value points to weaker potency.

Molecules are shown by their SMILES.

For `COc1c(O)ccc(C=O)c1OC`, the IC50 in the assay with HepG2 and in the assay with KB was more than 100 µM throughout.
Regarding `COc1cc(C/C=C\c2ccc(O)c(OC)c2OC)ccc1O` [PULCHELSTYRENE B], the IC50 was more than 100 µM in the assay on HepG2 and 55.6 µM in the assay with KB.
In the same order, the values of `COc1c(O)ccc(/C=C\Cc2ccc(O)cc2)c1OC` [PULCHELSTYRENE A] are more than 100 µM and more than 100 µM.
In the same order, the values of `COc1cc2c(c(OC)c1O)C=CCC21C=CC(=O)C=C1` [PULCHELSTYRENE D] are more than 100 µM and more than 100 µM.
As to `COc1cc(C/C=C/c2ccc(OC)c(O)c2OC)ccc1O` [PULCHELSTYRENE C], the values for the IC50 in the assay with HepG2 and with KB were more than 100 µM and 39.8 µM, respectively.
Consider `CC1(C)C=Cc2c(cc(O)c3c(=O)c(O)c(-c4ccc(O)cc4)oc23)O1` [CITRUSINOL], for which the IC50 turned out to be 43.3 µM in the assay on HepG2 and 42.3 µM with KB.
The like results for `CC1(C)C=Cc2c(cc(O)c3c2O[C@H](c2ccc(O)cc2)[C@@H](O)C3=O)O1` [YUKOVANOL] were, in that order, more than 100 µM and more than 100 µM.

(Values after ChEMBL document CHEMBL1158773, “Cinnamylphenols from Phyllodium pulchellum” (J Nat Prod, 2005).)
